Assay results pooled from the literature.
Each line is one published result; the experiments were not run side by side.

SMILES | cell line | assay | setting | IC50 [µM]
CC1(C)C(=O)NC2=C1C(=O)C(=O)c1ccccc12 | FaDu | cell growth or viability | 72 h | 4.2
CN(C)c1ccc(-c2nc3ccccc3[nH]2)cc1 | MCF7 | cell growth or viability, MTT | 48 h | > 100
COc1cc(C2Oc3cc([C@H]4Oc5cc(O)cc(O)c5C(=O)[C@@H]4O)ccc3OC2CO)ccc1O (some centres unmarked) | HepaRG | cell growth or viability, MTT | 24 h | 142
COc1ccc(C(=O)O[C@@H]2CN3Cc4c(cc5c(c4OC)OCO5)[C@@]24C=C[C@H](OC)C[C@@H]34)cc1 | SAOS-2 | cell growth or viability, WST-1 | – | > 10
Nc1ncnc2c1ncn2[C@@H]1O[C@H](CO)[C@@H](O)[C@@H]1O | FaDu | cell growth or viability | 72 h | > 20
O=C(/C=C/c1cccc(S(=O)(=O)Nc2ccccc2)c1)NO | SW-620 | cell growth or viability, SRB | 48 h | 3.23
O=c1c(O)c(-c2ccc(O)c(O)c2)oc2cc(O)cc(O)c12 | HEp-2 | cell growth or viability, WST-1 | 48 h | 10.9
O=C(/C=C/c1ccc2ncn(Cc3ccccc3F)c(=O)c2c1)NO | SW-620 | cell growth or viability, SRB | 48 h | 1.12
COc1ccc(CCN(C)CCc2ccc(OC)c(OC)c2)cc1OC | FaDu | cell growth or viability | 72 h | > 20
CCCCCC/N=C1\c2cc(C(N)=O)nc3c(N)c(Cl)c(N)c(c23)N1C | Calu-3 | cell growth or viability | – | 0.86
COc1ccc(-c2nc3ccc(C)cc3[nH]2)cc1O | MCF7 | cell growth or viability, MTT | 48 h | 23.7
O=C(/C=C/c1ccc2c(=O)n(Cc3cccc(F)c3)cnc2c1)NO | SW-620 | cell growth or viability, SRB | 48 h | 1.67
C=CCn1c(-c2ccc(Cl)cc2)nc2ccccc21 | MCF7 | cell growth or viability, MTT | – | 79
Nc1ncnc2c1ncn2[C@@H]1O[C@H](CO)[C@@H](O)[C@H]1O | HEp-2 | cell growth or viability, WST-1 | 48 h | 49.1
CC(C)C[C@H](NC(=O)[C@H](Cc1ccccc1)NC(=O)c1cnccn1)B(O)O | SJSA-1 | cell growth or viability, ATP luminescence | – | 0.011
COc1ccc(CC(C)NCC(O)c2ccc(O)c(NC=O)c2)cc1 (centres unmarked) | THP-1 | TNF-α release, inhibitor | 17 h, LPS-stimulated | 0.006
Cc1ccc2nc(-c3ccc(Cl)c(Cl)c3)[nH]c2c1 | MCF7 | cell growth or viability, MTT | 48 h | 50.8
CC(=O)O[C@H]1C(=O)[C@@]2(C)[C@H]([C@H](OC(=O)c3ccccc3)[C@]3(O)C[C@H](OC(=O)[C@H](O)[C@@H](NC(=O)c4ccccc4)c4ccccc4)C(C)=C1C3(C)C)[C@]1(OC(C)=O)CO[C@@H]1C[C@@H]2O | Panc02 | cell growth or viability, CCK-8 | 72 h | 0.0833
CC(CCc1ccc(O)cc1)NCCc1ccc(O)c(O)c1 (centres unmarked) | THP-1 | TNF-α release, inhibitor, ELISA | 17 h, LPS-stimulated | 0.09
CC(C)C(=O)SCCCCCCC(=O)Nc1nc(-c2ccccc2)cs1 | FaDu | cell growth or viability | 72 h | 4.29
COc1cc(Nc2nccc(-c3cnn4nc(OC)ccc34)n2)cc(C(F)(F)F)c1 | SK-MEL3 | cell growth or viability, ATP luminescence | – | 1.6
CC[C@@H](C)[C@H](N)C(=O)N1Cc2ccccc2C1 | NOMO-1 | cell growth or viability, ATP luminescence | 48 h | 4.18
CC(C)NCC(O)c1cc(O)cc(O)c1 (centres unmarked) | THP-1 | TNF-α release, inhibitor | 17 h, LPS-stimulated | 0.6
